Results: ChEMBL document CHEMBL4196108, “5-Aroylindoles Act as Selective Histone Deacetylase 6 Inhibitors Ameliorating Alzheimer's Disease Phenotypes” (J Med Chem, 2018)
The source made the active and inactive calls. No cut-off for these calls is given here.

How the values were obtained:
Rattus norvegicus = assay: Reversal of scopolamine-induced spatial memory impairment in Wistar rat assessed as reduction in escape latency in hidden platform at 25 mg/kg, po administered once daily for 1 week followed by scopolamine challenge 90 mins prior to test by Morris water maze test; format: functional, organism-based
In short: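 Male Wistar rats, 7 weeks old, dosed orally at 25 mg/kg in 1% carboxymethyl cellulose/0.5% Tween 80 once daily. Scopolamine 1 mg/kg i.p. 90 min before test trial (controls excluded). Morris water maze (hidden platform escape latency), elevated plus maze (started at open-arm end, time to closed arm), then CA1 phospho-tau Ser396/Ser404 immunohistochemistry.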

Mus musculus [1] = assay: In vivo inhibition of HDAC6 in 3xTg-AD transgenic mouse brain hippocampal CA1 region assessed as downregulation of […] expression of beta-amyloid at 50 mg/kg, po administered daily for 3 months by Western blot analysis; format: functional, organism-based
[2] = Ratio of drug level in brain to plasma in Sprague-Dawley rat at 50 mg/kg, po after 3 hrs; format: ADME, organism-based; conditions: read-out: BPR
[3] = Ratio of drug level in brain to plasma in Sprague-Dawley rat at 50 mg/kg, po after 1 hr; format: ADME, organism-based; conditions: read-out: BPR
[4] = molecular target: T1, Protein deacetylase HDAC6 (Homo sapiens) (UniProt Q9UBN7); assay: (§1) Inhibition of HDAC6 in human SH-SY5Y cells transfected with pCAX FLAG APP and pRK5-EGFP-Tau P301L plasmids assessed as suppression of phosphorylated tau P301L mutant-induced apoptosis by measuring accumulation at sub-G1 phase at 1 uM after 24 hrs by propidium iodide staining-based flow cytometry (reference value: 22.01%); format: cell-based; parameters: scale not given: the % may be the effect or the level left
T1 sequence (whole entry): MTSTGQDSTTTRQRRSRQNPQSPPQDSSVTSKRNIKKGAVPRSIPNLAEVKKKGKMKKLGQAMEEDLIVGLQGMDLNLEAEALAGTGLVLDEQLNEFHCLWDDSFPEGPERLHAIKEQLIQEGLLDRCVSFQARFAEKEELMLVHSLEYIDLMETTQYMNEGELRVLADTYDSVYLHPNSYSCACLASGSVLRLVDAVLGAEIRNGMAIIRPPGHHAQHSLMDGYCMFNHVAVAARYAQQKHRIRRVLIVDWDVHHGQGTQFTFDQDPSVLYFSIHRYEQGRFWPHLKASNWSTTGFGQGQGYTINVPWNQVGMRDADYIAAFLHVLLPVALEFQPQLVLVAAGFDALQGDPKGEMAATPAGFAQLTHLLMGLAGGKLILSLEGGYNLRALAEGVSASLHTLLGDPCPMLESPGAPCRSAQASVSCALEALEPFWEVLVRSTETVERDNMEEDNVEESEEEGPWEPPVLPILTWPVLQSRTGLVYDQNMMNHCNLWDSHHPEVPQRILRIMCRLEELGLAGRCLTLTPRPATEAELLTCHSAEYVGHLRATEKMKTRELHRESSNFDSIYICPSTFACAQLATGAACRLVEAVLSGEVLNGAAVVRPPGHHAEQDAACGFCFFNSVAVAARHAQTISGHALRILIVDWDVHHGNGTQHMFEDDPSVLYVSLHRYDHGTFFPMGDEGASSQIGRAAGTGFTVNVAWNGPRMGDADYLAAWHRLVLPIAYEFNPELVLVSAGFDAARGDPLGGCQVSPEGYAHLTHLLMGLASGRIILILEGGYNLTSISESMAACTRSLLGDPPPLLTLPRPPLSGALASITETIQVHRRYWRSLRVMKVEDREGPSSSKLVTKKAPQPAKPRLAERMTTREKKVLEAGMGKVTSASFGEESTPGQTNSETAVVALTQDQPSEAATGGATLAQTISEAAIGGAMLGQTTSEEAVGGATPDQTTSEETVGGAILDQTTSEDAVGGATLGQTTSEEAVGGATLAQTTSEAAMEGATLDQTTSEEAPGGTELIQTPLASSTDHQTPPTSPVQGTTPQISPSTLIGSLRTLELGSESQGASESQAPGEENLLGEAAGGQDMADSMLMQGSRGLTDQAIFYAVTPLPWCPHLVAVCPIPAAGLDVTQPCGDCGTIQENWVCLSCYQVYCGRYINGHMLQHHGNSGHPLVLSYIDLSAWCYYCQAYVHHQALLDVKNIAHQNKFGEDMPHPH

[5] = Drug uptake in Sprague-Dawley rat brain at 50 mg/kg, po after 1 hr by HPLC-MS/MS analysis; format: ADME, organism-based; conditions: read-out: Drug uptake
Mus musculus [6] = assay: Toxicity in Balb/c mouse assessed as increase in body weight at 100 to 1000 mg/kg/day, ip administered for 6 days followed by 1 week recovery; format: organism-based; conditions: in vivo
In short: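 Male Balb/c mice given 100, 500 or 1000 mg/kg/day i.p. for 6 days, then 1 week recovery; six vehicle-injected mice as controls. Body weight and survival recorded daily.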

[7] = molecular target: T1, Protein deacetylase HDAC6 (Homo sapiens); assay: Inhibition of HDAC6 in human SH-SY5Y cells transfected with pCAX FLAG APP and pRK5-EGFP-Tau P301L plasmids assessed as increase in coimmunoprecipitation of ubiquitin with phosphorylated tau at Ser396 residue at 1 uM after 24 hrs; format: cell-based
In short: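 In APP695/Tau P301L-cotransfected SH-SY5Y cells treated 24 h at 1 µM, lysates (30 µg) were immunoprecipitated with anti-ubiquitin antibody and protein A/G beads overnight at 4 °C, then immunoblotted for phospho-tau Ser396 after 8% SDS-PAGE.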

[8] = molecular target: T1, Protein deacetylase HDAC6 (Homo sapiens); assay: Inhibition of HDAC6 in human SH-SY5Y cells transfected with pCAX FLAG APP and pRK5-EGFP-Tau P301L plasmids assessed as increase in polyubiquitinated protein level at 0.01 to 1 uM after 24 hrs by immunoblot analysis; format: cell-based
In short: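 SH-SY5Y cells transfected 24 h with APP695/Tau P301L plasmids, then treated; whole lysates immunoblotted for polyubiquitin complexes.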

[9] = molecular target: T1, Protein deacetylase HDAC6 (Homo sapiens); assay: Inhibition of HDAC6 in human SH-SY5Y cells assessed as increase in acetylation of alpha-tubulin at 0.1 to 1 uM after 24 hrs by Western blot analysis; format: cell-based
In short: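 SH-SY5Y cells in MEM with 10% FBS at 37 °C, 5% CO2, treated 24 h at 0.1–1 µM. Lysates in HEPES/Triton buffer; 20 µg protein run on SDS-PAGE and immunoblotted for acetyl-α-tubulin, α-tubulin, acetyl-histone H3 and histone H3 with ECL detection.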

[10] = molecular target: T1, Protein deacetylase HDAC6 (Homo sapiens); assay: as §1, with “at 0.1” for “at 1”; format: cell-based; parameters: scale not given: the % may be the effect or the level left
[11] = molecular target: T1, Protein deacetylase HDAC6 (Homo sapiens); assay: Inhibition of HDAC6 in human SH-SY5Y cells transfected with pCAX FLAG APP and pRK5-EGFP-Tau P301L plasmids assessed as inhibition of amyloid beta (1 to 40)-induced Tau P301L mutant phosphorylation at 1 uM after 24 hrs by Western blot analysis
[12] = Toxicity in Balb/c mouse assessed as survival rate at 500 mg/kg, ip qd administered for 6 days followed by 1 week recovery (reference value: 100%); format: organism-based; conditions: in vivo
[13] = Toxicity in Balb/c mouse assessed as survival rate at 1000 mg/kg, ip qd administered for 6 days followed by 1 week recovery (reference value: 100%); format: organism-based; conditions: in vivo

## COc1ccc(C(=O)c2ccc3c(ccn3Cc3ccc(C(=O)NO)cc3)c2)cc1
Rattus norvegicus
  Activity: Active
Mus musculus [1]
  inhibition: Active
[2]
  Kp at 3 h: 0.86
[3]
  Kp at 1 h: 1.19
[4]
  Activity: 11.5%
[5]
  concentration at 1 h: 10.4 ng/g
Mus musculus [6]
  Activity: Non-Toxic
[7]
  inhibition: Active
[8]
  inhibition: Active
[9]
  inhibition: Active
[10]
  Activity: 13.5%
[11]
  inhibition: Active
[12]
  survival: 100%
[13]
  survival: 100%
